Test results as given in paper PMC10582660 (Clinical and Translational Science, 2023).
Like-named read-outs stand apart in the source and are kept apart here. Marks after values point to notes of the source that are not given here.

Assays:
[1] = assay type: in vivo, human; settings: for AUC0–96h, geometric mean (CV%) / AUC0–48h, geometric mean (CV%) / t 1/2, geometric mean (CV%) / t max,1, median (range): plasma, raloxifene 60 mg oral
How it was run: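 Open-label fixed-sequence crossover in 16 healthy adults (8 male, 8 female), arms ≥7 days apart, fasted from midnight. Oral 60 mg test compound tablet with 240 mL water at 50°C (baseline) or brewed green tea. Acute: tea (one bag, 240 mL water, 80°C, 3 min, cooled to 50°C) given with dose, then at 4 and 8 h. Chronic: tea three times daily for 4 days, then day 5 as acute.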

[2] = Follow-up exploratory clinical study: plasma pharmacokinetics; assay type: in vivo, human; settings: follow-up study; for AUC0–48h green tea/baseline ratio (90% CI) / Cmax,1 green tea/baseline ratio (90% CI): acute green tea vs baseline; for AUC0–48h, geometric mean (CV%) / t max,1, median (range) / Cmax: plasma; for Cmax: read-out: Cmax,1, geometric mean (CV%)
How it was run: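 Six healthy adults (3 male, 3 female) in sequential arms ≥7 days apart: oral test compound with water, then with acute brewed green tea, then tea alone. Plasma sampled 0–48 h at the main-study times. Analysed by UHPLC–MS/MS for parent and glucuronides. […] Green tea/baseline ratios on log-transformed data, paired two-tailed t-test.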

[3] = 16 healthy adults, baseline (water)

SMILES | Metabolite‐to‐parent AUC0–96h ratio, geometric mean (CV%) ([1]; acute green tea) | AUC0–48h green tea/baseline ratio (90% CI) ([1]; acute green tea vs baseline) | AUC0–96h green tea/baseline ratio (90% CI) ([1]; acute green tea vs baseline) | Cmax,1 green tea/baseline ratio (90% CI) ([1]; acute green tea vs baseline) | t 1/2 green tea/baseline ratio (90% CI) ([1]; acute green tea vs baseline) | Metabolite‐to‐parent AUC0–96h ratio, geometric mean (CV%) ([1]; baseline (water)) | Metabolite‐to‐parent AUC0–96h ratio, geometric mean (CV%) ([1]; chronic green tea) | AUC0–48h green tea/baseline ratio (90% CI) ([1]; chronic green tea vs baseline) | AUC0–96h green tea/baseline ratio (90% CI) ([1]; chronic green tea vs baseline) | Cmax,1 green tea/baseline ratio (90% CI) ([1]; chronic green tea vs baseline) | t 1/2 green tea/baseline ratio (90% CI) ([1]; chronic green tea vs baseline) | AUC0–96h, geometric mean (CV%) [1, 3] | AUC0–48h, geometric mean (CV%) ([1]; acute green tea) | AUC0–96h, geometric mean (CV%) ([1]; acute green tea) | t 1/2, geometric mean (CV%) ([1]; acute green tea) | t max,1, median (range) ([1]; acute green tea) | AUC0–48h, geometric mean (CV%) ([1]; baseline (water)) | t 1/2, geometric mean (CV%) ([1]; baseline (water)) | t max,1, median (range) ([1]; baseline (water)) | AUC0–48h, geometric mean (CV%) ([1]; chronic green tea) | further results
O=C(c1ccc(OCCN2CCCCC2)cc1)c1c(-c2ccc(O[C@@H]3O[C@H](C(=O)O)[C@@H](O)[C@H](O)[C@H]3O)cc2)sc2cc(O)ccc12 [Raloxifene 4′‐glucuronide, raloxifene 4′‐glucuronide] | 161 (36) | 0.54 (0.43–0.68) | 0.57 (0.45–0.73) | 0.42 (0.31–0.57) | 0.91 (0.72–1.16) | 160 (34) | 159 (34) | 0.57 (0.43–0.76) | 0.65 (0.51–0.82) | 0.46 (0.31–0.70) | 0.92 (0.72–1.18) | 2350 (45) nM‐h | 1080 (55) nM‐h | 1350 (69)** nM‐h | 15.9 (66) h | 1.5 (0.5–6) h | 1990 (48) nM‐h | 17.0 (57)^b h | 1.25 (0.25–4) h | 1134 (56) nM‐h | AUC0–96h, geometric mean (CV%) ([1]; chronic green tea): 1520 (76)* nM‐h; t 1/2, geometric mean (CV%) ([1]; chronic green tea): 15.6 (48)^b h; t max,1, median (range) ([1]; chronic green tea): 1.25 (0.5–3) h; Metabolite‐to‐parent AUC0–48h ratio, geometric mean (CV%) ([2]; acute green tea): 184 (25); AUC0–48h green tea/baseline ratio (90% CI) [2]: 0.93 (0.81–1.06); Cmax,1 green tea/baseline ratio (90% CI) [2]: 0.79 (0.68–0.93); Metabolite‐to‐parent AUC0–48h ratio, geometric mean (CV%) ([2]; baseline): 179 (23); AUC0–48h, geometric mean (CV%) ([2]; acute green tea): 1368 (50) ^* nM‐h; t max,1, median (range) ([2]; acute green tea): 1 (0.5–1) h; t max,1, median (range) ([2]; baseline): 1.25 (1–3) h; AUC0–48h, geometric mean (CV%) ([2]; six healthy adults, baseline): 1473 (50) nM‐h; Cmax ([2]; acute green tea): 75 nM; Cmax ([2]; baseline): 94.4 nM
O=C(c1ccc(OCCN2CCCCC2)cc1)c1c(-c2ccc(O)cc2)sc2cc(O[C@@H]3O[C@H](C(=O)O)[C@@H](O)[C@H](O)[C@H]3O)ccc12 [Raloxifene 6‐glucuronide, raloxifene 6‐glucuronide] | 39 (43) | 0.57 (0.45–0.74) | 0.60 (0.47–0.77) | 0.38 (0.23–0.63) | 1.08 (0.90–1.31) | 37 (45) | 37 (44) | 0.59 (0.43–0.79) | 0.67 (0.53–0.86) | 0.50 (0.35–0.73) | 0.92 (0.76–1.12) | 535 (48) nM‐h | 255 (68) nM‐h | 324 (79)* nM‐h | 20.5 (36)^b h | 1.5 (0.5–4) h | 444 (56) nM‐h | 18.9 (40)^b h | 1.5 (1–4) h | 261 (57) nM‐h | AUC0–96h, geometric mean (CV%) ([1]; chronic green tea): 360 (78) nM‐h; t 1/2, geometric mean (CV%) ([1]; chronic green tea): 17.8 (46)^c h; t max,1, median (range) ([1]; chronic green tea): 1.5 (1–6) h; Metabolite‐to‐parent AUC0–48h ratio, geometric mean (CV%) ([2]; acute green tea): 22 (50); AUC0–48h green tea/baseline ratio (90% CI) [2]: 0.88 (0.73–1.06); Cmax,1 green tea/baseline ratio (90% CI) [2]: 0.73 (0.60–0.88); Metabolite‐to‐parent AUC0–48h ratio, geometric mean (CV%) ([2]; baseline): 23 (47); AUC0–48h, geometric mean (CV%) ([2]; acute green tea): 166 (61) nM‐h; t max,1, median (range) ([2]; acute green tea): 1 (1–3) h; t max,1, median (range) ([2]; baseline): 1.25 (1–3) h; AUC0–48h, geometric mean (CV%) ([2]; six healthy adults, baseline): 189 (46) nM‐h; Cmax ([2]; acute green tea): 6.85 nM; Cmax ([2]; baseline): 9.39 nM
